The source of these data is ChEMBL document CHEMBL2413001, “Exploring pyrimidine-substituted curcumin analogues: design, synthesis and effects on EGFR signaling” (Bioorg Med Chem, 2013).

Activity calls are given as the source filed them. No cut-off for these calls is given here.

In test [1] the test system is HT-29. Briefly: Cytotoxicity against human HT-29 cells assessed as growth inhibition after 48 hrs by resazurin assay. The settings on record: for IC50: HT-29, 48 h. The test is classed as functional, cell-based. Put shortly:
(§1)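 HCT116 or HT29 seeded at 2000 cells/well, grown 24 h, then given fresh complete McCoy's 5A (5% FBS, 0.1% DMSO final) containing serial compound concentrations for 48 h. Resazurin was added for 16 h and fluorescence read at ex 544/em 595 nm as a measure of living cells. IC50 was calculated by the Logit approach; values are mean ± SD.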
(In general: The colour change of resazurin is a common sign of viable cells or microbes.)

In test [2] the test system is HCT-116. The experiment in a line: Cytotoxicity against human HCT116 cells assessed as growth inhibition after 48 hrs by resazurin assay. The format is functional, cell-based. The settings on record: for IC50: HCT-116, 48 h. Put shortly:
as §1

The subject of test [3] is HCT-116. The experiment in a line: Induction of apoptosis in human HCT116 cells assessed as ratio of Bax to Bcl-2 expression at 5 uM after 72 hrs by Western blot analysis relative to control. The format is functional. The gist of the method: (§2)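 HCT116 only, seeded at 8 × 10⁴ cells/ml in 15 cm dishes for 24 h, then treated for 72 h at 20 µM or at 5, 10 and 20 µM. Lysed in Triton lysis buffer (pH 7.5) with inhibitors, sonicated, and protein assayed by BCA. Western blots were developed by ECL. Band intensities were normalized to β-actin, as means of three independent experiments; the Bax/Bcl-2 ratio was expressed relative to untreated control.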
On the technique in general: Immunoblotting shows a protein as a band on a membrane.

The subject of test [4] is HCT-116. The experiment in a line: Induction of apoptosis in human HCT116 cells assessed as ratio of Bax to Bcl-2 expression at 10 uM after 72 hrs by Western blot analysis relative to control. The format is functional. The gist of the method: as §2
The subject of test [5] is HCT-116. The experiment in a line: Induction of apoptosis in human HCT116 cells assessed as ratio of Bax to Bcl-2 expression at 20 uM after 72 hrs by Western blot analysis relative to control. The format is functional. Put shortly:
as §2

Test [6] deals with HCT-116. The experiment in a line: Induction of apoptosis in human HCT116 cells assessed as increase in Bax expression after 72 hrs by Western blot analysis. The format is functional, cell-based. Put shortly: as §2
Test [7] deals with HCT-116. The experiment in a line: Induction of apoptosis in human HCT116 cells assessed as reduction in Bcl-2 expression after 72 hrs by Western blot analysis. The format is functional, cell-based. Put shortly: as §2
Test [8] deals with HCT-116. Briefly: Induction of apoptosis in human HCT116 cells assessed as effect on HSP-90 expression after 72 hrs by Western blot analysis. The format is functional, cell-based. The gist of the method: as §2
The test system of test [9] is HCT-116. The experiment in a line: Induction of apoptosis in human HCT116 cells assessed as effect on HSP-70 expression after 72 hrs by Western blot analysis. The test is classed as functional, cell-based. Put shortly: as §2
The subject of test [10] is HCT-116. Briefly: Induction of apoptosis in human HCT116 cells assessed as PARP cleavage after 72 hrs by Western blot analysis. The format is functional, cell-based. The gist of the method: as §2
For test [11], the system named is HCT-116. Briefly: Induction of apoptosis in human HCT116 cells assessed as caspase-3 activation after 72 hrs by Western blot analysis. The test is classed as functional, cell-based. The gist of the method:
as §2

In test [12] the target is Epidermal growth factor receptor (Homo sapiens) (UniProt P00533). The experiment in a line: Inhibition of EGFR signaling in human HCT116 cells assessed as effect on CDK4 expression at 5 to 20 uM after 24 hrs by Western blot analysis. The test is classed as cell-based. The settings on record: HCT-116.
Epidermal growth factor receptor (Homo sapiens), sequence (P00533 whole entry): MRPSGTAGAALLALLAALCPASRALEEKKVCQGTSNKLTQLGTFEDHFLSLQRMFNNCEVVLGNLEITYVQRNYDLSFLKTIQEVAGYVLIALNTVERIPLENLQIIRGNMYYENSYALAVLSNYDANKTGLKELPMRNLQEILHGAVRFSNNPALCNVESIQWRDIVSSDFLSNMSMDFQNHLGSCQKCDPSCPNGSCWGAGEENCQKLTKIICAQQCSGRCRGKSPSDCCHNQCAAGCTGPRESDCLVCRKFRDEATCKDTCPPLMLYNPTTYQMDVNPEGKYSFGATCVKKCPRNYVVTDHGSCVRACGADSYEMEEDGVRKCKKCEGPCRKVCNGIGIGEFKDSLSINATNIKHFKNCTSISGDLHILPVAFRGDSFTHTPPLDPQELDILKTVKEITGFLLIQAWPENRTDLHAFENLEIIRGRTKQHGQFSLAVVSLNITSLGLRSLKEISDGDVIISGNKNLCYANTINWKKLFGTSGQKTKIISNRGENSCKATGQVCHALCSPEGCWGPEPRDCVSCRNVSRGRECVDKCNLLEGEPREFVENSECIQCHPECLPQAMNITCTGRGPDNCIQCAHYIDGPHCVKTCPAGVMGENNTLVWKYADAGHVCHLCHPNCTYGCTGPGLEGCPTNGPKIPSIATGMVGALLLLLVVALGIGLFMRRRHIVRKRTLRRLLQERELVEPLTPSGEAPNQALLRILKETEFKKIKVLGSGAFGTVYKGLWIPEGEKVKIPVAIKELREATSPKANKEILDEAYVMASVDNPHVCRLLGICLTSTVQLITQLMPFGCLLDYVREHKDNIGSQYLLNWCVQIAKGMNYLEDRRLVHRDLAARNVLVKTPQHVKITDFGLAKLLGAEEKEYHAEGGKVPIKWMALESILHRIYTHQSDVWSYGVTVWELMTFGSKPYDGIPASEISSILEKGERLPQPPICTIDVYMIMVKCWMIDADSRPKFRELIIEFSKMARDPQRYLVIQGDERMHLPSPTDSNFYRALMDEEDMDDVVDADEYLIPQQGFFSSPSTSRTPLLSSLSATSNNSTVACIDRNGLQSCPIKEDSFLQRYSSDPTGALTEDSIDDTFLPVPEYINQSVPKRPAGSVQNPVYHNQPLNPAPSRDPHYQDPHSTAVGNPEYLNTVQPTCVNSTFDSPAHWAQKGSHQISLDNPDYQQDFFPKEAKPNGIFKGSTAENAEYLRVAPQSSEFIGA
Test [13] has the same target. The experiment in a line: Inhibition of EGFR signaling in human HCT116 cells assessed as inhibition of Rb expression after 24 hrs by Western blot analysis. The test is classed as cell-based. The settings on record: HCT-116.
For test [14] the target is unchanged. Briefly: Inhibition of EGFR signaling in human HCT116 cells assessed as effect on CDK2 expression at 5 to 20 uM after 24 hrs by Western blot analysis. The test is classed as cell-based. The settings on record: HCT-116.
Test [15] has the same target. The experiment in a line: Inhibition of EGFR signaling in human HCT116 cells assessed as inhibition of cyclin E1 expression after 24 hrs by Western blot analysis. The format is cell-based. The settings on record: HCT-116.
Test [16] shares this target. The experiment in a line: Inhibition of EGFR signaling in human HCT116 cells assessed as inhibition of cyclin D1 expression after 24 hrs by Western blot analysis. The settings on record: HCT-116. The format is cell-based.
The target is the same in test [17]. The experiment in a line: Inhibition of EGFR signaling in human HCT116 cells assessed as induction of p21 WAF-1/CIP-1 expression at 5 uM after 24 hrs by Western blot analysis relative to control. The format is cell-based. The settings on record: HCT-116.
For test [18] the target is unchanged. Briefly: Inhibition of EGFR signaling in human HCT116 cells assessed as induction of p21 WAF-1/CIP-1 expression at 10 uM after 24 hrs by Western blot analysis relative to control. The format is cell-based. As to conditions: HCT-116.
Test [19] shares this target. Briefly: Inhibition of EGFR signaling in human HCT116 cells assessed as induction of p21 WAF-1/CIP-1 expression at 20 uM after 24 hrs by Western blot analysis relative to control. The test is classed as cell-based. As to conditions: HCT-116.
Test [20] relates to HCT-116. The experiment in a line: Cell cycle arrest in human HCT116 cells assessed as accumulation at G0/G1 phase at 5 uM after 24 hrs by flow cytometry relative to control. The format is functional, cell-based. The gist of the method: (§3)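 HCT116 or HT29 cells seeded at 4 × 10⁴ cells/ml in 6-well plates and left 24 h to attach, then exposed for 24 h in complete McCoy's 5A (5% FBS) with 0.1% DMSO final, at 5, 10 or 20 µM. Floating and trypsinized cells were pooled, PBS-washed, fixed overnight in 70% ethanol at 4 °C and stained with PI/RNase for 15 min at room temperature. Flow DNA content gave G0/G1, S and G2/M fractions as fold of control, from three independent assays.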
Background: A flow cytometer gives signals particle by particle.

For test [21], the system named is HT-29. Briefly: Cell cycle arrest in human HT-29 cells assessed as accumulation at G0/G1 phase at 5 uM after 24 hrs by flow cytometry relative to control. The test is classed as functional, cell-based. Put shortly: as §3
The subject of test [22] is HT-29. The experiment in a line: Cell cycle arrest in human HT-29 cells assessed as increase in G2/M population at 10 uM after 24 hrs by flow cytometry relative to control. The test is classed as functional. The gist of the method: as §3
Test [23] deals with HT-29. The experiment in a line: Cell cycle arrest in human HT-29 cells assessed as increase in G2/M population at 5 uM after 24 hrs by flow cytometry relative to control. The format is functional. Put shortly:
as §3

Test [24] relates to HT-29. Briefly: Cell cycle arrest in human HT-29 cells assessed as increase in G2/M population at 20 uM after 24 hrs by flow cytometry relative to control. The test is classed as functional. Put shortly: as §3
Test [25] relates to HCT-116. Briefly: Cell cycle arrest in human HCT116 cells assessed as increase in G2/M population at 10 uM after 24 hrs by flow cytometry relative to control. The test is classed as functional. Put shortly: as §3
Test [26] deals with HCT-116. Briefly: Cell cycle arrest in human HCT116 cells assessed as increase in G2/M population at 5 uM after 24 hrs by flow cytometry relative to control. The test is classed as functional. Put shortly: as §3
In test [27] the test system is HCT-116. Briefly: Cell cycle arrest in human HCT116 cells assessed as increase in G2/M population at 20 uM after 24 hrs by flow cytometry relative to control. The format is functional. The gist of the method: as §3
For test [28], the system named is HCT-116. Briefly: Inhibition of EGFR protein expression in human HCT116 cells after 72 hrs by Western blot analysis. The format is functional, cell-based. Put shortly:
(§4)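 HCT116 or HT29 seeded at 8 × 10⁴ cells/ml in 15 cm dishes for 24 h, then treated for 72 h at 20 µM or at 5, 10 and 20 µM. Whole-cell lysates were made in Tris-HCl/NaCl/Triton buffer with phosphatase and protease inhibitors (pH 7.5), sonicated and cleared at 10,000g; protein was measured by BCA. Blots were blocked in 5% milk/TBST and developed by ECL. P-EGFR(Tyr1068) and total EGFR bands were normalized to β-tubulin, as means of three experiments.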

The subject of test [29] is HT-29. Briefly: Inhibition of EGFR protein expression in human HT-29 cells after 72 hrs by Western blot analysis. The test is classed as functional, cell-based. The gist of the method:
as §4

Test [30] concerns the target Epidermal growth factor receptor (Homo sapiens) (UniProt P00533). Briefly: Inhibition of EGFR phosphorylation at Tyr1068 residue in human HCT116 cells after 72 hrs by Western blot analysis. The test is classed as cell-based. As to conditions: HCT-116. The gist of the method:
as §4

For test [31] the target is unchanged. The experiment in a line: Inhibition of EGFR phosphorylation at Tyr1068 residue in human HT-29 cells after 72 hrs by Western blot analysis. The format is cell-based. The gist of the method: as §4

`COc1ccc(/C=C/c2cc(/C=C/c3ccc(OC)c(OC)c3)nc(NCCCO)n2)cc1OC`: in the test with HT-29 [1], the “growth inhibition (GI)” value is “Dose-dependent effect” and the IC50 turned out to be 12.8 µM. Moreover, in the test on HCT-116 [2], the “growth inhibition (GI)” value is “Dose-dependent effect” and the IC50 amounted to 9.9 µM.
As for `COc1cc(/C=C/c2cc(/C=C/c3cc(OC)c(OC)c(OC)c3)nc(NCCCO)n2)cc(OC)c1OC`, the “growth inhibition (GI)” value with HT-29 [1] and in the test on HCT-116 [2] was “Dose-dependent effect” each time. For the same compound, the IC50 with HT-29 [1] was 12.4 µM; in the test with HCT-116 [2] it was 7.4 µM.
As to `COc1ccc(/C=C/c2cc(/C=C/c3ccc(OC)c(OC)c3)nc(NCCO)n2)cc1OC`, the Ratio with HCT-116 [3] worked out at 2.1; in the test with HCT-116 [4], 17; in the test on HCT-116 [5], 19. For the same compound, the Activity result in the test on HCT-116 [6], with HCT-116 [7], in the test on HCT-116 [8], in the test with HCT-116 [9], in the test on HCT-116 [10] and in the test on HCT-116 [11] was “Dose-dependent effect” each time. Besides, the inhibition entry in test [12] and in test [14] was “inactive” each time. The inhibition entry (in test [13]; in test [15]; in [16]; in the test with HCT-116 [28]; in the test on HT-29 [29]; in test [30]) was “Dose-dependent effect” throughout. In test [31], the inhibition result is “Dose-dependent effect”. Besides, the fold change (FC) in [17] worked out at 21.4; in [18], 28.6; in test [19] it was 25.7; in the test with HT-29 [22], 1.94; in the test on HT-29 [23], 1.86; in the test on HT-29 [24], 2.4. Moreover, the entries for the “fold change (FC)” value in the test on HCT-116 [25], in the test on HCT-116 [26] and in the test on HCT-116 [27] were 1.78, 1.54 and 2.05, respectively. The result with HCT-116 [20] and with HT-29 [21] was Active. The “growth inhibition (GI)” value in the test with HT-29 [1] and with HCT-116 [2] was “Dose-dependent effect” each time. For the same compound, the IC50 with HT-29 [1] was determined as 7.1 µM; in the test with HCT-116 [2], 6.2 µM.

Broadly, the IC50 is the concentration at which inhibition is half-maximal.
